Measurements published in PubChem BioAssay AID652011 (Sanford-Burnham Center for Chemical Genomics, 2013).
Several values for one entry are separate records, joined by “and”; a condition that tells them apart may be missing. Identical values can stand only once.

What follows are molecules tested against Hypoxia-inducible factor 1-alpha (Homo sapiens) (UniProt Q16665) (assay: HIF reporter inhibition across pancreatic and renal lines – cell-based, luminescence, MIAPaCa-2, 786-0, panel, SAR follow-up (AID 652011)). Settings: MIAPaCa-2/PANC HIF reporter, luciferase luminescence, desferoxamine, overnight, HIF1a, run 2; at 99 µM (top of the series).
Outline: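 Probe or stimulus: desferoxamine stimulus / Schedule: overnight compound incubation at 37 °C, 10 min reagent / Dosing: compounds from 10 mM and 0.3125 mM stocks, 1% DMSO final / Signal: luciferase luminescence with One-Glo reagent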

Chain of Hypoxia-inducible factor 1-alpha (Homo sapiens) (Q16665 whole entry, looked up): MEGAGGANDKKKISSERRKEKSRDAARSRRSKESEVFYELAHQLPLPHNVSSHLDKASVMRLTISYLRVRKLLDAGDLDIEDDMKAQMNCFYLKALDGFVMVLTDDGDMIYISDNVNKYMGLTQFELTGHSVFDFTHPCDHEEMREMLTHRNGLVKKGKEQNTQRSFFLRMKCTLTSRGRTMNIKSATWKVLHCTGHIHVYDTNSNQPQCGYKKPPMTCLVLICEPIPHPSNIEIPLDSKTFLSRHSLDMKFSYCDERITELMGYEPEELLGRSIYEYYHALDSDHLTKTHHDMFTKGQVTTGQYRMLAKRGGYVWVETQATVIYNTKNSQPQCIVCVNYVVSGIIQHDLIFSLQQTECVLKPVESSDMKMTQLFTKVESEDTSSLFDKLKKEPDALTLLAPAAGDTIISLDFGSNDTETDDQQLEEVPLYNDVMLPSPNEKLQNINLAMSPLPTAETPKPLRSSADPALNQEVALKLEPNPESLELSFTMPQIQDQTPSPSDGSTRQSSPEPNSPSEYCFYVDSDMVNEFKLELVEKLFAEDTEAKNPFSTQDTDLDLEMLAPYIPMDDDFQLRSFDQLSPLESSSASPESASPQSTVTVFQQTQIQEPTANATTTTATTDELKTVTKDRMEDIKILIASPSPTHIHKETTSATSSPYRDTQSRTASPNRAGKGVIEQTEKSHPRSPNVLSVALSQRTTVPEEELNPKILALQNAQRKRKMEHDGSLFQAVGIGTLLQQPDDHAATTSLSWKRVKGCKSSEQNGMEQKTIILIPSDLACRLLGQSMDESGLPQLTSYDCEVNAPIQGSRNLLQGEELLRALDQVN

Row | SMILES | inhibition
1 | CCNC(=O)CCc1nc(-c2cccc(F)c2)no1 | -31.8%
2 | CC(C)(C)c1ccc(-c2noc(CCC(=O)Nc3cccc([N+](=O)[O-])c3)n2)cc1 | 91.4%
3 | CCNC(=O)CCc1nc(-c2ccc(C(C)(C)C)cc2)no1 | 10.5% and -4.06%
4 | CCCCc1ccc(-c2noc(CCC(=O)NC(C)CC)n2)cc1 (stereo unspecified) | 58.1%
5 | CCNC(=O)CCc1nc(-c2ccc(C(C)C)cc2)no1 | -15.6%
6 | CCNC(=O)CCc1nc(-c2cccc(OC)c2)no1 | -31.4%
7 | CCCCc1ccc(-c2noc(CCC(=O)NC3CC3)n2)cc1 | 36%
8 | CCNC(=O)CCc1nc(-c2ccc(CC)cc2)no1 | -31.3%
9 | CC(C)(C)NC(=O)CCc1nc(-c2ccc(C(C)(C)C)cc2)no1 | 96.7%
10 | CC(C)(C)c1ccc(-c2noc(CCC(=O)NCC3CCCO3)n2)cc1 (stereo unspecified) | 8.05%
11 | CNC(=O)CCc1nc(-c2ccc(OC)cc2)no1 | -31.5%
